Measured values as given in ChEMBL document CHEMBL1136924 (J Med Chem, 2009).
Active and inactive are the calls of the source.

How the values were obtained:
[1] = molecular target: T1, 5-hydroxytryptamine receptor 3A (Cavia porcellus) (UniProt O70212); assay: Agonist activity at 5HT3 receptor in voltage-stimulated guinea pig left atrium assessed as positive inotropic potency; assay type: functional, tissue-based; conditions: Cardiac atrium
T1 sequence (whole entry): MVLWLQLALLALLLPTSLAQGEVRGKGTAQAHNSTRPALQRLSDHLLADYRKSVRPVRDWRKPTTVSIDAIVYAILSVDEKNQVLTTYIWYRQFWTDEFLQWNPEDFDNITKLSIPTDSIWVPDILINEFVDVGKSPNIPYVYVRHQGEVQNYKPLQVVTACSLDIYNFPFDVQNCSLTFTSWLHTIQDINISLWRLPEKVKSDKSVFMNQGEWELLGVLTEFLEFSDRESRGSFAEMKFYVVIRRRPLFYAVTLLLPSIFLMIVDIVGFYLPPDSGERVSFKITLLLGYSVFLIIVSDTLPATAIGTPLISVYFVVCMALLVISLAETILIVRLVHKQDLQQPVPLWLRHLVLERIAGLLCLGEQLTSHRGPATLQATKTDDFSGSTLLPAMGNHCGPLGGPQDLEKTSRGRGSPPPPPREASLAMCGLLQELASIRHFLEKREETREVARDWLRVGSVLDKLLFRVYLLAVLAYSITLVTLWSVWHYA
In short: (§1)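 Isolated guinea pig atria in PSS (Tyrode) with ketanserin 1 µM, 95% O2-5% CO2, pH 7.4, 35 °C. Right atrium beating spontaneously (rate); left atrium paced 1 Hz, 0.6-0.8 ms pulses near 50% threshold (force). Isometric recording after 45-60 min stabilization.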

[2] = molecular target: T1, 5-hydroxytryptamine receptor 3A (Cavia porcellus); assay: Agonist activity at 5HT3 receptor in spontaneously beating guinea pig right atrium assessed as positive chronotropic potency; assay type: functional, tissue-based; conditions: Cardiac atrium; in short: as §1
[3] = molecular target: T1, 5-hydroxytryptamine receptor 3A (Cavia porcellus); conditions: Thoracic aorta
Rattus norvegicus [4] = assay: Antagonist activity at 5HT3 receptor in urethane-anesthetized Sprague-Dawley rat assessed as attenuation of 1-phenylbiguanide-induced bradycardia at 50 ug/kg, iv administered 5 mins before 1-phenylbiguanide challenge measured after 30 mins post-treatment by von Bezold-Jarisch reflex test; assay type: functional; set-up: scale not given: the % may be the effect or the level left
[5] = molecular target: T2, 5-hydroxytryptamine receptor 3A (Rattus norvegicus, UniProt P35563); assay: Displacement of [3H]LY278584 from 5HT3 receptor in rat cortical homogenate
T2 sequence (P35563 whole entry): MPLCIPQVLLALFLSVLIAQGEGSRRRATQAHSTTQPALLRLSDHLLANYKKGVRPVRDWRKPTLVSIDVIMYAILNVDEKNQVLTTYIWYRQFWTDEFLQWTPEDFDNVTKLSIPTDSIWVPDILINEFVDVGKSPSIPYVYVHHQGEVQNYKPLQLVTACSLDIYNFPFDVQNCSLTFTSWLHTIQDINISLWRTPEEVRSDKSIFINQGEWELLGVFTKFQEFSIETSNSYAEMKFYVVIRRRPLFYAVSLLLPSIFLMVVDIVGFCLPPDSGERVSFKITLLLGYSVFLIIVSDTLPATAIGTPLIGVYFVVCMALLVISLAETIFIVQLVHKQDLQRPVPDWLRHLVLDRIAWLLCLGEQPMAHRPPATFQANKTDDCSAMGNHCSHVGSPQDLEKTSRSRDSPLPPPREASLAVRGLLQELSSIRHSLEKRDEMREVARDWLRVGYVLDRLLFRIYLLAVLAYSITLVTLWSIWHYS

[6] = molecular target: T1, 5-hydroxytryptamine receptor 3A (Cavia porcellus); assay: Agonist activity at 5HT3 receptor in voltage-stimulated guinea pig left atrium assessed as positive inotropic potency at 100 uM; assay type: functional, tissue-based; conditions: Cardiac atrium
In short: (§2)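 Guinea pig left and right atria were hung in a 15 mL bath of PSS (pH 7.4, 95% O2-5% CO2, 35 °C) with ketanserin 1 µM. The right atrium beat spontaneously; the left was paced at 1 Hz. Cumulative doses (0.1-100 µM; DMSO ≤0.3%) were added after 45-60 min stabilization. Rate or isometric force was recorded. EC50 came from Probit analysis, n≥4. Intrinsic activity was taken relative to 5-HT.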

[7] = molecular target: T1, 5-hydroxytryptamine receptor 3A (Cavia porcellus); assay: Agonist activity at 5HT3 receptor in spontaneously beating guinea pig right atrium assessed as positive chronotropic potency at 100 uM; assay type: functional, tissue-based; conditions: Cardiac atrium; in short: as §2
[8] = molecular target: T1, 5-hydroxytryptamine receptor 3A (Cavia porcellus); assay: Agonist activity at 5HT3 receptor in guinea pig thoracic aorta assessed as positive contractility potency at 100 uM; assay type: functional, tissue-based
In short: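 Guinea pig aortic helicoidal strips in PSS at 35 °C, aerated, under 1 g resting force, washed every 20 min for 1 h. Compounds added cumulatively 0.1-100 µM (DMSO vehicle); isometric contraction recorded.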

[9] = molecular target: T3, 5-hydroxytryptamine receptor 3A (Cavia porcellus, UniProt O70212); assay: Antagonist activity at 5HT3 receptor in spontaneously beating guinea pig right atrium assessed as inhibition of serotonin-induced maximum response by noncompetitive binding assay; assay type: tissue-based, Cardiac atrium
T3 sequence (O70212 whole entry): T1 sequence (whole entry)
In short: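 Spontaneously beating guinea pig right atrium; 5-HT concentration-response curves (0.001-1.0 µM) before and after 30 min antagonist exposure at three concentrations. IC50 is inhibition of 50% of maximal 5-HT response, Probit analysis, n = 4-6.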

Rattus norvegicus [10] = assay: Antagonist activity at 5HT3 receptor in iv dosed urethane-anesthetized Sprague-Dawley rat assessed as inhibition of 1-phenylbiguanide-induced bradycardia administered 5 mins before 1-phenylbiguanide challenge measured after 5 to 30 mins post-treatment by von Bezold-Jarisch reflex test; assay type: functional
Rattus norvegicus [11] = assay: Antagonist activity at 5HT3 receptor in urethane-anesthetized Sprague-Dawley rat assessed as effect on 1-phenylbiguanide-induced bradycardia at 36 ug/kg, iv administered 5 mins before 1-phenylbiguanide challenge measured after 5 to 30 mins post-treatment by von Bezold-Jarisch reflex test; assay type: functional, organism-based
Rattus norvegicus [12] = assay: Agonist activity at 5HT3 receptor in iv dosed urethane-anesthetized Sprague-Dawley rat assessed as induction of bradycardia measured after 5 to 30 mins post-treatment by von Bezold-Jarisch reflex test; assay type: functional
[13] = molecular target: T1, 5-hydroxytryptamine receptor 3A (Cavia porcellus); assay: Intrinsic activity at 5HT3 receptor in voltage-stimulated guinea pig left atrium assessed as positive inotropic potency relative to serotonin; assay type: tissue-based; conditions: Cardiac atrium
In short: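 Electrically paced guinea pig left atrium (1 Hz) in PSS containing ketanserin 1 µM, pH 7.4, 35 °C. Contractile force recorded isometrically while cumulative concentrations of 0.1-100 µM were added (DMSO ≤0.3%). Intrinsic activity is expressed as the maximal response relative to that of 5-HT.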

Rattus norvegicus [14] = assay: Agonist activity at 5HT3 receptor in urethane-anesthetized Sprague-Dawley rat assessed as decrease in heart rate at 40 ug/kg, iv up to 30 seconds post-treatment by von Bezold-Jarisch reflex test; assay type: functional; set-up: scale not given: the % may be the effect or the level left
[15] = molecular target: T3, 5-hydroxytryptamine receptor 3A; assay: Antagonist activity at 5HT3 receptor in spontaneously beating guinea pig right atrium assessed as inhibition of serotonin-induced maximum response by competitive binding assay; set-up: species or system Cardiac atrium; conditions: read-out: pA2 (converted)
[16] = Ratio of drug level in brain to plasma in rat at 5 mg/kg; assay type: ADME, organism-based; set-up: dose 5 mg/kg
Rattus norvegicus [17] = assay: Antagonist activity at 5HT3 receptor in urethane-anesthetized Sprague-Dawley rat assessed as prevention of 1-phenylbiguanide-induced bradycardia at 1 ug/kg, iv administered 5 mins before 1-phenylbiguanide challenge measured after 5 mins post-treatment by von Bezold-Jarisch reflex test; assay type: functional; set-up: scale not given: the % may be the effect or the level left

**Q.** What does the source list for `NCCc1c[nH]c2ccc(O)cc12`?
**A.** pD2 [1]: 6.85; pD2 [2]: 5.78; pD2 [3]: 4.19

**Q.** For `NC(=O)CN1CCN(c2nc3cc(F)ccc3n3cccc23)CC1`, which Activity (Rattus norvegicus [4]) is on record?
**A.** The Activity was 35%.

**Q.** And the Ki [5]?
**A.** Its Ki is 7.3 nM.

**Q.** And the pD2 [6]?
**A.** The pD2 was “inactive”.

**Q.** What about the pD2 [7] of the same compound?
**A.** Its pD2 is “inactive”.

**Q.** What about the pD2 [8] of the same compound?
**A.** The pD2 was “inactive”.

**Q.** And the IC50 [9]?
**A.** The IC50 was 11200 nM.

**Q.** And the ID50 (Rattus norvegicus [10])?
**A.** Its ID50 is “Dose-dependent effect”.

**Q.** And the ED50 (Rattus norvegicus [10]; read-out: ID50 (the source's name))?
**A.** Its ED50 is 0.075 mg/kg.

**Q.** Which results are given for `O=C(O)CN1CCN(c2nc3cc(F)ccc3n3cccc23)CC1`?
**A.** Activity (Rattus norvegicus [11]): inactive; Ki [5]: 11.7 nM; pD2 [6]: inactive; pD2 [7]: inactive; pD2 [8]: inactive; IC50 [9]: 1910 nM; ED50 (Rattus norvegicus [12]): 0.036 mg/kg

**Q.** Which results are given for `N=C(N)NC(=N)Nc1ccccc1` [PHENYL BIGUANIDE]?
**A.** pD2 [1]: 4.31; Intrinsic activity [13]: 1; Activity (Rattus norvegicus [14]): 64%

**Q.** With `CN1[C@@H]2CC[C@H]1C[C@@H](OC(=O)c1c[nH]c3ccccc13)C2` [TROPISETRON] as the compound, how does the pD2 [6] read?
**A.** Its pD2 is “inactive”.

**Q.** And the pD2 [7]?
**A.** Its pD2 is “inactive”.

**Q.** And the pD2 [8]?
**A.** The pD2 was “inactive”.

**Q.** What about the Kb [15] of the same compound?
**A.** The Kb was 30.2 nM.

**Q.** For `O=C(O)CN1CCN(c2nc3cccc(F)c3n3cccc23)CC1`, which Kp [16] is on record?
**A.** The Kp was 0.1.

**Q.** For `COc1cc(N)c(Cl)cc1C(=O)NC1CN2CCC1CC2` (configuration not stated) [ZACOPRIDE], which Activity (Rattus norvegicus [17]) is on record?
**A.** The Activity was 100%.
